One assay is filed under the species Rattus norvegicus. The assay can be described thus: Inhibition of [Ca2+] induced contraction of K+ depolarized rat aorta by 50%. The format is functional. In short, it runs like this:
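Spirally cut thoracic aorta strips from male Wistar rats were held in modified Krebs solution at 37 °C, gassed with 95% O2/5% CO2. Ca2+-induced contraction was measured after K+ depolarization. The value is the molar concentration blocking contraction by 50%, given as mean ± SE of 3–6 determinations.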

Assay [1] is described as follows: Inhibitory concentration of [3H]- nitrendipine binding against guinea pig cerebral cortex membrane. The format is functional, tissue-based, Cavia porcellus. The method in brief:
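Guinea pig cerebral cortex membranes (washed pellets, stored in liquid nitrogen), 200 μg protein, incubated under sodium light for 90 min at 25 °C in 50 mmol Tris-HCl pH 7.4 with 0.5 nmol [3H]nitrendipine and various compound concentrations (DMSO). Filtration and scintillation counting; 1 μM nifedipine defined specific binding.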

The species entered for assay [2] is Cavia porcellus. Nature of the assay: Molar concentration needed to […] by 50% of maximal stimulation. The format is functional.
Assay [3] is filed under the species Cavia porcellus. The assay can be described thus: Inhibition of [3H]nitrendipine binding to L-type calcium channel of guinea pig cerebral cortex membrane at 10e-5 M. The format is functional, tissue-based.
The species named for assay [4] is Cavia porcellus. The assay can be described thus: Stimulatory concentration of [3H]nitrendipine binding to L-type calcium channel of guinea pig cerebral cortex membrane at 10e-6 M. The format is functional, tissue-based.

For `COc1ccc(CCNCCCOc2ccc(S(=O)(=O)c3c(C(C)C)oc4ccccc34)cc2)cc1OC`, the concentration for half-maximal inhibition (IC50) (in general, the point on the concentration scale where inhibition reaches its midpoint) in the assay listed under Rattus norvegicus is 17.1 nM; in assay [1], 1.6 nM.
Taken in the same sequence, the figures for `CCCCN(CCCC)CCCOc1ccc(S(=O)(=O)c2cc3ccccc3nc2C(C)C)cc1` were 198 nM and 94 nM.
Consider `COC(=O)C1=C(C)NC(C)=C(C(=O)OC)C1c1ccccc1[N+](=O)[O-]` [NIFEDIPINE], for which the IC50 in assay [1] came out at 2.5 nM.
Take `COc1ccc([C@@H]2Sc3ccccc3N(CCN(C)C)C(=O)[C@@H]2OC(C)=O)cc1` [DILTIAZEM]: the concentration for half-maximal inhibition (IC50) in the assay filed under Cavia porcellus [2] was 59 nM.
For `CCCCc1oc2ccccc2c1S(=O)(=O)c1ccc(OCCCN(C)CCc2ccc(OC)c(OC)c2)cc1`, the values for the IC50 (in the assay listed under Rattus norvegicus; in assay [1]) were 227 nM and 7.9 nM, respectively.
As for `CCCCN(CCCC)CCCOc1ccc(S(=O)(=O)c2ccoc2C(C)C)cc1`, the IC50 came out at 119 nM in the assay listed under Rattus norvegicus and 186 nM in assay [1].
On the same counts, the results for `COc1ccc(CCN(C)CCCOc2ccc(S(=O)(=O)c3c(C(C)C)[nH]c4ccccc34)cc2)cc1OC` are 19.1 nM and 10.9 nM.
Taken in the same sequence, the figures for `CCCCN(CCCC)CCCOc1ccc(S(=O)(=O)c2c(C(C)C)[nH]c3ccccc23)cc1` were 55.1 nM and 110 nM.
As to `COc1cc(CCN(C)CCCOc2ccc(S(=O)(=O)c3c(C(C)C)c4ccccc4n3C)cc2)cc(OC)c1OC`, the IC50 in the assay filed under Rattus norvegicus came out at 1.9 nM; in assay [1], 0.28 nM.
On the same counts, the results for `CC(C)c1c(S(=O)(=O)c2ccc(OCCCNC(C)(C)C)cc2)c2ccccc2n1C` are 99.3 nM and 116 nM.
Taken in the same sequence, the figures for `CC(C)c1occc1S(=O)(=O)c1ccc(OCCCNC(C)(C)C)cc1` were 235 nM and 244 nM.
In the case of `COc1ccc(CN(C)CCCOc2ccc(S(=O)(=O)c3c(C(C)C)n(C)c4ccccc34)cc2)cc1OC`, the IC50 was determined as 3.7 nM in the assay filed under Rattus norvegicus and 1 nM in assay [1].
On the same counts, the results for `COc1ccc(CCN(C)CCCOc2ccc(S(=O)(=O)c3c(C(C)C)n(C)c4ccccc34)cc2)cc1OC` are 4.3 nM and 1.1 nM.
`CCCCN(CCCC)CCCOc1ccc(S(=O)(=O)c2c[nH]nc2C(C)C)cc1`: the IC50 in the assay listed under Rattus norvegicus was 5060 nM. Moreover, in the assay listed under Cavia porcellus [3], the inhibition (as a rule, the relative decrease from the control value, in per cent) is 6%.
Turning to `CCCc1oc2ccccc2c1S(=O)(=O)c1ccc(OCCCN(C)CCc2ccc(OC)c(OC)c2)cc1`, the IC50 in the assay filed under Rattus norvegicus came out at 50.8 nM; in assay [1], 5.2 nM.
Taken in the same sequence, the figures for `COc1ccc(CCN(C)CCCOc2ccc(S(=O)(=O)c3c(C(C)C)cc4ccccn34)cc2)cc1OC` were 5.9 nM and 0.22 nM.
Consider `COc1ccc(CCN(C)CCCC(C#N)(c2ccc(OC)c(OC)c2)C(C)C)cc1OC` (stereo unspecified), for which the concentration for half-maximal inhibition (IC50) in assay [1] came out at 38 nM.
As for `COc1ccc(CN(C)CCCOc2ccc(S(=O)(=O)c3c(C(C)C)oc4ccccc34)cc2)cc1OC`, the figures for the IC50 (in the assay filed under Rattus norvegicus; in assay [1]) were 14.3 nM and 1.9 nM, respectively.
Consider `COc1ccc(CCN(C)CCCOc2ccc(S(=O)(=O)c3c(C(C)C)oc4ccccc34)cc2)cc1OC`, for which the IC50 in the assay listed under Rattus norvegicus worked out at 20.2 nM; in assay [1], 0.65 nM.
On the same counts, the results for `COc1cc(CCN(C)CCCOc2ccc(S(=O)(=O)c3c(C(C)C)c4ccccc4n3C)cc2)cc(OC)c1` are 16.4 nM and 0.093 nM.
Regarding `COc1ccc(CCN(C)CCCOc2ccc(S(=O)(=O)c3ccoc3C(C)C)cc2)cc1OC`, it took 84.2 nM to reach half-maximal inhibition in the assay filed under Rattus norvegicus (IC50).
As to `CCCCN(CCCC)CCCOc1ccc(S(=O)(=O)c2c(C(C)C)cc3ccccn23)cc1`, the values for the IC50 (in the assay filed under Rattus norvegicus; in assay [1]) were 13.3 nM and 0.99 nM, respectively.
Taken in the same sequence, the figures for `COc1cc(CCN(C)CCCOc2ccc(S(=O)(=O)c3c(C(C)C)oc4ccccc34)cc2)cc(OC)c1OC` were 5.8 nM and 0.59 nM.
`COc1ccc(CCN(C)CCCOc2ccc(S(=O)(=O)c3c[nH]nc3C(C)C)cc2)cc1OC`: the Stimulation in the assay filed under Cavia porcellus [4] is 38%. This compound also had an IC50 in the assay listed under Rattus norvegicus of 1720 nM.
Take `CC(C)c1nc2ccccc2cc1S(=O)(=O)c1ccc(OCCCNC(C)(C)C)cc1`: the results for the IC50 (in the assay filed under Rattus norvegicus; in assay [1]) were 370 nM and 181 nM, respectively.
In turn, `COc1ccc(CCN(C)CCCOc2ccc(S(=O)(=O)c3c(C(C)C)cn4ccccc34)cc2)cc1OC` [FANTOFARONE] returned an IC50 in assay [1] of 0.61 nM.
On to `CC(C)c1nn2ccccc2c1S(=O)(=O)c1ccc(OCCCNC(C)(C)C)cc1`, for which the IC50 in the assay listed under Rattus norvegicus was found to be 168 nM.
`CCCCN(CCCC)CCCOc1ccc(S(=O)(=O)c2c(C(C)C)n(C)c3ccccc23)cc1`: the IC50 was 24.1 nM in the assay filed under Rattus norvegicus and 11 nM in assay [1].
On the same counts, the results for `COc1ccc(CCN(C)CCCOc2ccc(S(=O)(=O)c3cc4ccccc4nc3C(C)C)cc2)cc1OC` are 84.2 nM and 13.1 nM.
In turn, `CCCCN(CCCC)CCCOc1ccc(S(=O)(=O)c2c(C(C)C)nn3ccccc23)cc1` registered an IC50 in the assay filed under Rattus norvegicus of 31.1 nM. In other words, the double-digit nanomolar range.
With `COc1ccc(CCN(C)CCCOc2ccc(S(=O)(=O)c3c(C(C)C)c4ccccc4n3C)cc2)cc1OC`, the figures for the half-maximal inhibitory concentration (IC50) (in the assay filed under Rattus norvegicus; in assay [1]) were 3.7 nM and 0.072 nM, respectively.
With `COc1ccc(CCN(C)CCCOc2ccc(S(=O)(=O)c3[nH]c4ccccc4c3C(C)C)cc2)cc1OC`, the IC50 in the assay filed under Rattus norvegicus was 37.5 nM; in assay [1], 2.2 nM.
On the same counts, the results for `CC(C)c1cc2ccccn2c1S(=O)(=O)c1ccc(OCCCNC(C)(C)C)cc1` are 32.9 nM and 12 nM.
For the compound `COc1ccc(CCN(C)CCCOc2ccc(S(=O)(=O)c3c(C(C)C)nn4ccccc34)cc2)cc1OC`, the IC50 in the assay listed under Rattus norvegicus is 18.8 nM; in assay [1], 2.6 nM.

The record behind these values is ChEMBL document CHEMBL1126689, “Novel heterocyclic analogues of the new potent class of calcium entry blockers: 1-[[4-(aminoalkoxy)phenyl]sulfonyl]indolizines” (J Med Chem, 1993).
